Active and inactive are the calls of the source. The calls are words filed in the database; no cut-off is given here.
How the values were obtained:
[1] = system: Mus musculus; assay: Inhibition of amphetamine-induced hyperlocomotion in Albino Swiss mouse at 0.1 ED50, ip administered 60 mins prior to test measured for 30 mins by photoresistor actometer analysis; assay type: functional
Outline: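 Single male Albino Swiss mice; compound i.p. 60 min and amphetamine 5 mg/kg s.c. 30 min before test. Photoresistor actometers (circular cage, two light beams) counted beam crossings over 30 min; mean ± SEM, Dunnett's test vs control.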

[2] = system: Mus musculus; assay: Inhibition of 5-HTP-induced head twitch response in Albino Swiss mouse at 0.1 ED50, ip administered 60 mins before 5-HTP injection relative to untreated control; assay type: functional
Outline: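 Male Albino Swiss mice given compound i.p. (0.1 ED50, 0.5% methylcellulose) 60 min before the test; L-5-HTP 230 mg/kg i.p. injected immediately before. Head twitches counted; mean ± SEM, Dunnett's test vs control.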

[3] = system: Mus musculus; assay: Antinociceptive activity in Albino Swiss mouse assessed as inhibition of acetic acid-induced writhing response at 0.1 ED50, ip administered 60 mins prior to test measured for 10 mins; assay type: functional, organism-based
Outline: (§1)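 Male Albino Swiss mice, i.p. dosing in 0.5% methylcellulose 60 min beforehand; 0.6% acetic acid injected i.p., writhing episodes counted for 10 min beginning 5 min after acid. Mean ± SEM; one-way ANOVA with Dunnett's test vs control.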

[4] = system: Mus musculus; assay: Antinociceptive activity in Albino Swiss mouse assessed as inhibition of acetic acid-induced writhing response at 0.025 to 0.05 ED50, ip administered 60 mins prior to test measured for 10 mins; assay type: functional, organism-based; outline: as §1
[5] = system: Mus musculus; assay: Antinociceptive activity in Albino Swiss mouse assessed as inhibition of acetic acid-induced writhing response at 0.05 ED50, ip administered 60 mins prior to test measured for 10 mins in presence of opioid receptor antagonist naloxone; assay type: functional, organism-based
[6] = system: Mus musculus; assay: Toxicity in Albino Swiss mouse assessed as inhibition of spontaneous locomotor activity at 0.1 ED50, ip administered 60 mins before test measured for 30 mins by photoresistor actometer analysis; assay type: organism-based; conditions: in vivo, 0.5 h
Outline: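 Spontaneous locomotion of single male Albino Swiss mice recorded in two-beam photoresistor actometers as beam crossings for 30 min, beginning 60 min after i.p. compound (suspension in 0.5% methylcellulose).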

[7] = system: Mus musculus; assay: Neurotoxicity in Albino Swiss mouse assessed as induction of myorelaxation at 0.0125 to 0.1 ED50, ip after 60 mins by chimney test; assay type: toxicity, organism-based; conditions: in vivo, 1 h
[8] = biological target: T1, 5-hydroxytryptamine receptor 2C (Rattus norvegicus, UniProt P08909); assay: Displacement of [3H]mesulergine from 5HT2C receptor in Sprague-Dawley rat brain cortex incubated for 15 mins
T1 sequence (P08909 whole entry): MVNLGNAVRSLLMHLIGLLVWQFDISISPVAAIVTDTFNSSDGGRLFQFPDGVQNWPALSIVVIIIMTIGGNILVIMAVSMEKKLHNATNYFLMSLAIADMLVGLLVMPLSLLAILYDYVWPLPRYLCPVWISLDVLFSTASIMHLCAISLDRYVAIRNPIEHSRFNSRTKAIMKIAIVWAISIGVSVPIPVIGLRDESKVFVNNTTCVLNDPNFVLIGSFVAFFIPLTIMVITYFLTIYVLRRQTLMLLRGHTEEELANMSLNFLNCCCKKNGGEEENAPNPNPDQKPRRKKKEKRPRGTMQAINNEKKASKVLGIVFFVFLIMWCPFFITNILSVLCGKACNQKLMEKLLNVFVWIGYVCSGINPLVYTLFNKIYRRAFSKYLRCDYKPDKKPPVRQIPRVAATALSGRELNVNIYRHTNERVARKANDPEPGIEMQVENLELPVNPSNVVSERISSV
Outline: (§2)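 Rat frontal cortex homogenized in 50 mM Tris-HCl, 0.5 mM EDTA, 10 mM MgCl2, pH 7.4, washed, resuspended with 0.1% ascorbate and pargyline. Triplicates: 5-HT2A used 0.4 nM [3H]ketanserin, cinanserin for nonspecific binding; 5-HT2C used 1 nM [3H]mesulergine, mianserin nonspecific, 100 nM spiperone added. 15 min at 37 C, glass-fiber filtration.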

[9] = biological target: 5-hydroxytryptamine receptor 2A (Rattus norvegicus, UniProt P14842); assay: Displacement of [3H]ketanserin from 5HT2A receptor in Sprague-Dawley rat brain cortex incubated for 15 mins; outline: as §2
Sequence of 5-hydroxytryptamine receptor 2A (P14842 whole entry): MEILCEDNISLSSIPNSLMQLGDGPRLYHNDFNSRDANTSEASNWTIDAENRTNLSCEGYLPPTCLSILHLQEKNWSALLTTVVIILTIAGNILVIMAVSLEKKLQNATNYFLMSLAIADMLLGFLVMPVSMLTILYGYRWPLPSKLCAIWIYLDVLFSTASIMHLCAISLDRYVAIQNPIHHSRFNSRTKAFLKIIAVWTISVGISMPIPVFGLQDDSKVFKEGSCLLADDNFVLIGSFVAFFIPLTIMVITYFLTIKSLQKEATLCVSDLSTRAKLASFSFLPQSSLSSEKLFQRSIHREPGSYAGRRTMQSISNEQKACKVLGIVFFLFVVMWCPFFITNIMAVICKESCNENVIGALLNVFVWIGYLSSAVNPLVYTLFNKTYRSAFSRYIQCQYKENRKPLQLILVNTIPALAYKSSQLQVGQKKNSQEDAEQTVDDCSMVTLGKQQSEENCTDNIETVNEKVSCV

[10] = system: Mus musculus; assay: Neurotoxicity in Albino Swiss mouse assessed as induction of myorelaxation at 0.0125 to 0.1 ED50, ip after 60 mins by rotarod test; assay type: toxicity, organism-based; conditions: in vivo, 1 h
[11] = system: Mus musculus; assay: Neurotoxicity in Albino Swiss mouse assessed as impairment in motor coordination at 0.0125 to 0.1 ED50, ip after 60 mins by rotarod test; assay type: toxicity, organism-based; conditions: in vivo, 1 h
[12] = system: Mus musculus; assay: Anticonvulsant activity in Albino Swiss mouse assessed as protection against pentetrazol-induced clonic seizure at 0.1 ED50, ip administered 60 mins prior to test relative to untreated control; assay type: functional
Outline: (§3)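 Male Albino Swiss mice (18-30 g); compound given i.p. as suspension in 0.5% methylcellulose 60 min before test; pentylenetetrazole 110 mg/kg s.c. Scored as number of mice with clonic seizures, tonic convulsions and deaths per animals tested; Fisher's exact test vs solvent control.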

[13] = system: Mus musculus; assay: Decrease in body temperature in Albino Swiss mouse at 0.1 ED50, ip administered 60 mins before test measured 30 to 120 mins post dose; assay type: functional, organism-based
Outline: (§4)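 Normothermic male Albino Swiss mice; rectal temperature by thermistor thermometer. Baseline taken as mean of readings at 60 and 30 min before dosing; i.p. dose (0.1 ED50, 0.5% methylcellulose vehicle) then readings at 30, 60, 90, 120 min (to 180 min for some). Change = final minus initial; Bonferroni post hoc test.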

[14] = system: Mus musculus; assay: Toxicity in ip dosed Albino Swiss mouse assessed as loss of righting reflex administered 60 mins before test measured up to 48 hrs; assay type: organism-based; conditions: in vivo
Outline: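 Acute toxicity in male Albino Swiss mice by Litchfield-Wilcoxon method: ED50 for loss of righting reflex after i.p. dosing, observed at 15, 30, 60, 180 min and 24, 48 h.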

[15] = system: Mus musculus; assay: Neurotoxicity in Albino Swiss mouse assessed as impairment in motor coordination at 0.0125 to 0.1 ED50, ip after 60 mins by chimney test; assay type: toxicity, organism-based; conditions: in vivo, 1 h
[16] = system: Mus musculus; assay: Antinociceptive activity in Albino Swiss mouse assessed as inhibition of acetic acid-induced writhing response at 0.1 ED50, ip administered 60 mins prior to test measured for 10 mins in presence of opioid receptor antagonist naloxone; assay type: functional, organism-based
[17] = system: Mus musculus; assay: Anticonvulsant activity in Albino Swiss mouse assessed as protection against pentetrazol-induced tonic seizure at 0.1 ED50, ip administered 60 mins prior to test relative to untreated control; assay type: functional; outline: as §3
[18] = system: Mus musculus; assay: Protection against pentetrazol-induced mortality in Albino Swiss mouse at 0.05 ED50, ip administered 60 mins prior to test; assay type: functional, organism-based; outline: as §3
[19] = system: Mus musculus; assay: Decrease in body temperature in Albino Swiss mouse at 0.1 ED50, ip administered 60 mins before test measured 60 to 120 mins post dose; assay type: functional, organism-based; outline: as §4
[20] = system: Mus musculus; assay: Inhibition of 5-HTP-induced head twitch response in ddY mouse at >=1 mg/kg, po administered 1 hr before 5-HTP injection measured after 30 mins relative to untreated control; assay type: functional

Ki [8] | Ki [9] | inhibition [16] | Compound | inhibition [1] | inhibition (INH) [2] | inhibition [3] | inhibition [4] | inhibition [5] | Activity [6] | Activity [7] | Activity [10] | Activity [11] | Activity [12] | Activity [13] | ED50 [14] | Activity [15] | Activity [17] | Activity [18] | Activity [19] | inhibition (INH) [20]
> 10 µM | > 10 µM | – | CC(NC(=S)Nc1ccc(Cl)c([N+](=O)[O-])c1)c1ccccc1 (centres undefined) | inactive | 89% | Active | Active | Active | Non-toxic | Non-toxic | Non-toxic | Non-toxic | inactive | Active | 1031.3 mg/kg | Non-toxic | – | – | – | –
> 10 µM | > 10 µM | – | O=[N+]([O-])c1cc(NC(=S)Nc2ccccc2Cl)ccc1Cl | – | – | – | – | – | Non-toxic | – | – | – | – | – | – | – | – | – | – | –
> 10 µM | > 10 µM | – | O=[N+]([O-])c1cc(NC(=S)Nc2ccccc2)ccc1Cl | – | – | – | – | – | – | – | – | – | – | – | – | – | – | – | – | –
> 10 µM | > 10 µM | Active | FC(F)(F)c1cccc(NC(=S)Nc2ccccc2Cl)c1 | – | 72.4% | Active | – | – | Toxic | Non-toxic | Non-toxic | Non-toxic | – | – | 2000 mg/kg | Non-toxic | – | – | – | –
– | – | – | Cc1nc2sccn2c(=O)c1CCN1CCC(=C(c2ccc(F)cc2)c2ccc(F)cc2)CC1 [RITANSERIN] | – | – | – | – | – | – | – | – | – | – | – | – | – | – | – | – | >80%

Compound | Ki [8] | Ki [9] | inhibition [16] | inhibition [1] | inhibition (INH) [2] | inhibition [3] | inhibition [4] | inhibition [5] | Activity [6] | Activity [7] | Activity [10] | Activity [11] | Activity [12] | Activity [13] | ED50 [14] | Activity [15] | Activity [17] | Activity [18] | Activity [19] | inhibition (INH) [20]
O=[N+]([O-])c1cc(NC(=S)NCc2ccccc2)ccc1Cl | > 10 µM | > 10 µM | – | inactive | 70.5% | Active | Active | Active | Non-toxic | Non-toxic | Non-toxic | Non-toxic | 43.75% | – | 909 mg/kg | Non-toxic | 43.75% | Active | Active | –

From ChEMBL document CHEMBL3797076, “5-HT2 receptor affinity, docking studies and pharmacological evaluation of a series of 1,3-disubstituted thiourea derivatives” (Eur J Med Chem, 2016)
